Sampled rows, rich in hits. Any-hit rate of the full collection: about 2.3%.
MPTP inh – blocks calcium-induced mitochondrial swelling. isolated mouse mitochondria, Ca2+ swelling absorbance, 30 min. inhibition, % at 10 µM. 1.4% of 360,000 active;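 active = inhibition of 50% or more, scaled per plate between neutral and stimulator controls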;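 also: 0% = DMSO wells given calcium and 100% = 1 mM EGTA wells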
SKN-1 block – C. elegans SKN-1 inhibition; C. elegans VP596 Pgst-4::GFP/RFP ratio, acrylamide-induced, 24 h; inhibition, % at 21.8 µM; 0.49% of 360,000 active; AID 624304;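 active = interference check ratio from 0.5 to 1.5 plus GFP to RFP signal ratio inhibition reaching or exceeding a fixed threshold, cut at about 30% in these data, passing the limit was not always enough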
ATG4B inhibitor – ATG4B (human) cysteine protease inhibition; Q9Y4P1; ATG4B cleavage of LC3-PLA2, NBD-HPC fluorescence, 1 h; inhibition, % at 8.33 µM; 0.51% of 340,000 active; AID 504462; in the data active = inhibition above about 40%
Target sequence (Q9Y4P1 whole entry, looked up): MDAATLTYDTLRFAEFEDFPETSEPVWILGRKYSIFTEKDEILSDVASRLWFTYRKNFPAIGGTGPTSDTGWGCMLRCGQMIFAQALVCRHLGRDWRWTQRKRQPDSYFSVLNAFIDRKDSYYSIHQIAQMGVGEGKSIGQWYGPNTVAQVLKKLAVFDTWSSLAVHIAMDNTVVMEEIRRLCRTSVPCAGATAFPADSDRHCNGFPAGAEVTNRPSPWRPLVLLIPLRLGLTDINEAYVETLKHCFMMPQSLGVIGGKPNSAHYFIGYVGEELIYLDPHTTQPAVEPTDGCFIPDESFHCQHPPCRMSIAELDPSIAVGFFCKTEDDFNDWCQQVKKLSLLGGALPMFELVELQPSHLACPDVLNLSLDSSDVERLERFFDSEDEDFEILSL
MT1-MMP act inh – blocks activation of human MT1-MMP. P50281. HT1080 RFP-PRO-GFP cells, GFP/RFP ratio fluorescence, overnight; percent of plate control window, DMSO zero. GFP/RFP ratio change, % at 20 µM. 0.061% of 360,000 active;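 active = GFP/RFP ratio change of at least 30% with cell ATP level not reduced by more than half and red fluorescence within 50% of control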
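Assay system: HT1080 RFP-PRO-GFP cells | Dosing: 20 µM single dose, 1% DMSO | Incubation: Cells overnight before dosing, compound overnight, 37 °C, 5% CO2 | Evaluation: GFP/RFP fluorescence ratio | Control set: DMSO-only wells and HT1080 RFP-L50D-GFP cell wells as references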
An asterisk follows results filed as active; · = not tested or not shown.

SMILES	MPTP inh	SKN-1 block	ATG4B inhibitor	MT1-MMP act inh
CC1=C(C(=O)OCc2ccccc2)C(c2ccccc2OS(=O)(=O)c2ccc([N+](=O)[O-])cc2)NC(=O)N1CCCC(=O)O (stereo not drawn)	4.4	-20.6	-20.7	-3.8
O=C(Nc1ccc(OC(=O)c2ccco2)cc1)c1ccco1	-1.4	-34.5	0.6	-4.9
O=[N+]([O-])c1cccc(-c2nnc3ccccn23)c1	·	·	-3.6	·
Cc1ccc(NC(=O)c2cccs2)cc1NC(=O)c1ccco1	0.0	43.9*	-5.7	0.7
Cc1nn(-c2ccccc2)c(Cl)c1/C=C/C(=O)c1ccccc1	0.7	31.5*	-6.0	-10.8
Cc1ccc(/C=C2\SC(=S)N(CCC(=O)N3CCCCC3)C2=O)cc1	1.4	-2.9	4.2	-1.7
Cc1cccc2cc(CN(Cc3nnnn3C3CCCCC3)C3CCCC3)c3nnnn3c12	1.3	-6.3	-2.2	-6.7
CC1CCCCN1S(=O)(=O)c1ccc(C(=O)Nc2sccc2C(N)=O)cc1 (stereo not drawn)	-1.1	40.3*	-11.5	5.7
O=C(Nc1ccccc1Cl)c1cc(C2CCCN(C(=O)OCCF)C2)on1 (stereo not drawn)	0.3	37.0*	·	0.0
COC(=O)C1=C(CN2CCSCC2)NC(=O)NC1c1cc(C)ccc1C (stereo not drawn)	0.3	37.1*	2.0	1.1
Cc1cc(NC(=O)C2CCC2)n(-c2ccccn2)n1	-0.2	14.6	-9.7	1.9
Cc1noc(C)c1COc1cccc(C(=O)OC(C)C(=O)Nc2c(C)n(C)n(-c3ccccc3)c2=O)c1 (stereo not drawn)	-3.4	-8.5	-8.9	2.8
CCOc1ccc(CCNC(=O)CCNC(=O)c2ccco2)cc1OCC	0.3	0.6	3.2	4.1
COC(=O)c1cc(NC(=O)CN(c2ccc3c(c2)OCO3)S(C)(=O)=O)ccc1Cl	-0.9	35.8*	-7.0	-1.9
COC(=O)[C@H](CC(C)C)NC(=O)/C=C/[C@H]1O[C@@H](n2ccc(=O)[nH]c2=O)[C@H](O)[C@@H]1O	-0.2	-5.4	·	3.9
CS(=O)(=O)N(Cc1ccccc1)c1ccc(C(=O)N2CCN(c3cccc(Cl)c3)CC2)cc1	0.7	9.7	56.5*	-2.8
O=C(Nc1ccc2nc(-c3ccccc3)oc2c1)c1ccco1	4.1	75.3*	-5.7	5.2
Nc1cccc2c1C(=O)c1ccc(Cl)cc1C2=O	3.1	45.5*	-0.3	11.1
COc1ccccc1CNc1nc(NCCN2CCNC2=O)c2sccc2n1	-1.4	2.1	·	-4.3
CN1CCN(S(=O)(=O)c2ccc3c(c2)OCCO3)CC1	-5.6	11.1	-5.9	6.6
CCC(C)[C@H](NC(=O)N1CCn2c1nc1ccccc12)C(=O)NCc1ccccc1 (stereo partly drawn)	0.0	10.6	-4.1	1.3
CCc1nc2ccccc2n1CC(=O)N(C(C)CC)C1CCS(=O)(=O)C1 (stereo not drawn)	11.8	46.7*	-13.7	-2.5
Brc1csc(C=Nc2ccc3c(c2)OCCOCCOCCOCCO3)c1	-0.7	3.9	-0.4	-0.1
CC1CCC(C(C)C)C(OC(=O)C[n+]2cccc(C(N)=O)c2)C1 (stereo not drawn)	0.6	37.9*	9.8	-14.8
O=[N+]([O-])c1ccc(/C=C/C2=NN(c3ccccc3)C(c3ccco3)C2)o1 (stereo not drawn)	6.8	33.3*	-1.9	-32.4
SMILES	MPTP inh	SKN-1 block	ATG4B inhibitor	MT1-MMP act inh
CCCC1=NN(c2ccc([N+](=O)[O-])cc2)C(=O)/C1=C/N(C)C	5.2	8.2	-5.3	-2.2
CC(=O)NC1(C(F)(F)F)C(=O)NC(C)=C1C#N (stereo not drawn)	-2.5	-4.2	-8.1	-2.3
CN(c1ccccc1)c1nc2ccsc2c(=O)s1	3.6	43.0*	6.2	-2.1
CC(=O)Nc1ccc(S(=O)(=O)N(C)CC(=O)NNC(=O)c2cccs2)cc1	-0.7	41.6*	3.7	-3.1
COc1ccc(C(=O)Nc2nc(-c3cccs3)cs2)cc1	0.2	46.5*	16.0	-8.3
FCCCOc1ccc(-c2ccnc(-c3ccccc3)n2)cc1	0.1	57.0*	-0.1	8.9
CCCCCCCCOc1ccc(C2OC34CCCCC3C(C#N)(C#N)C2(C#N)C(=N)O4)cc1 (stereo not drawn)	-5.2	47.0*	-8.3	-33.8
C=C1C[C@@H]2C[C@@H]2CN(S(=O)(=O)c2ccc(C)cc2)[C@@H]1c1ccco1	0.9	-8.5	·	2.1
COc1ccc(/C=N/n2c(=O)[nH]c3c([nH]c4ccc(Cl)cc43)c2=O)cc1CN1CCCCC1	-2.9	4.4	-3.7	1.4
C[C@H](NC(=O)c1[nH]cnc1C(=O)Nc1ccc(Cl)cc1)C(=O)OC(C)(C)C	1.4	36.4*	-2.1	4.8
CC(CCc1ccco1)NC(=O)CSc1cc(=O)n(C)c2ccccc12 (stereo not drawn)	-0.4	37.1*	-6.2	-1.0
CN(C(=O)C1CCCCC1)C1(C)CCS(=O)(=O)C1 (stereo not drawn)	0.7	14.4	-3.1	2.0
Cc1ccc(/C=c2\sc3nc(-c4ccco4)nn3c2=O)o1	0.5	33.0	9.1	-0.5
CN(Cc1nc2ccccc2n1C)C(=O)c1ccco1	-0.7	10.0	-8.2	4.0
Nc1nc(-c2ccc(Br)cc2)cs1	-3.7	22.7	-4.9	6.8
Cc1cccn2c(=O)c(/C=C(\C#N)S(=O)(=O)c3ccccc3)c(N3CCN(C)CC3)nc12	-0.5	-13.6	37.3	-2.3
O=C1CC(=O)N(Cc2ccco2)C(=S)N1	-2.6	9.8	46.2*	-29.3
O=C(/C=C/c1cccs1)Nc1ccncc1	-1.5	0.3	-4.3	1.6
Cc1cccc(CC(=O)NCCn2c(C)cc3ccccc32)c1	-1.2	37.8*	-5.7	14.4
O=C(O)c1cccc(Nc2nc3ccccc3nc2NS(=O)(=O)c2ccccc2)c1	-0.5	-3.0	-2.1	-1.2
Cc1cc(C)c(NC(=O)COC(=O)C2CCN(c3ccc(C(F)(F)F)cn3)CC2)c(Cl)c1	0.1	35.9*	-8.6	2.9
Brc1ccc(-c2csc(-c3ccncc3)n2)cc1	-0.6	39.7*	-5.8	2.7
CCOC(=O)N1CCN(C(=O)Nc2ccc(Cl)cc2)CC1	0.8	35.5*	3.4	-1.8
O=C(c1ccccc1)N1CCN(c2nc3ccc([N+](=O)[O-])cc3s2)CC1	4.5	7.0	-0.5	-2.9
O=C(O)C(=Cc1ccc([N+](=O)[O-])cc1)c1cccc(Cl)c1	-1.0	9.9	·	2.3
SMILES	MPTP inh	SKN-1 block	ATG4B inhibitor	MT1-MMP act inh
CCN1C(=O)C(CC(=O)NCCc2ccccc2)N(NC(=O)c2ccc(Br)cc2)C1=S (stereo not drawn)	2.5	-11.7	·	-2.5
COc1cc(NS(=O)(=O)c2ccc(Br)cc2)c(OC)cc1NC(=O)c1ccco1	2.3	48.2*	-11.5	-1.6
OC(c1ccccn1)c1c[nH]c2ccccc12 (stereo not drawn)	0.1	36.8*	6.2	-1.5
Cc1cc(N/N=C/c2ccccc2)nc(N)n1	0.7	-2.0	13.5	0.5
Cc1cccc(/C=C/C(=O)c2ccc(NC3=NCCCS3)cc2)c1	16.3	60.3*	16.5	-10.0
CC(C)c1c(C(=O)N/N=C/c2cccc(OCc3ccc(F)cc3)c2)nnn1-c1nonc1N	6.4	7.4	3.4	-0.2
O=C(c1ccc(Cl)cc1)c1cc([N+](=O)[O-])ccc1N1CCOCC1	-2.1	66.7*	-7.0	6.4
c1ccc2oc(SCc3nc4ccccc4s3)nc2c1	-5.3	45.0*	10.3	-0.2
O=C(Nc1ccc2c(c1)Cc1ccccc1-2)c1ccco1	2.0	71.9*	-8.9	9.5
Clc1cccc(CSc2nccn2-c2ccccc2)c1	-0.5	11.8	22.8	1.7
O=C(NCCCN1CCCC1=O)c1cccc(S(=O)(=O)N2CCCCC2)c1	-3.7	-0.3	-2.8	-0.9
